Values after ≈ are worked out from the molar mass of the structure shown.
Columns and labels:
[1] = Stability of compound at pH 1 assessed as prodrug remaining level at 125 ug/ml incubated for 24 hrs by HPLC analysis; assay type: physicochemical; settings: buffer, pH 1, 24 h, at 125 µg/mL
Summary of the method: (§1)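 A DMSO stock of about 1.25 mg/mL was diluted into 0.1 N HCl (pH 1) or 50 mM phosphate buffer (pH 7.4), giving final concentrations of ~125 µg/mL prodrug and 10% DMSO. The solution was filtered and held at 37 °C in the HPLC autosampler, with injections at several times over 24 h. Percent remaining was calculated from prodrug peak area relative to t0.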

[2] = Cmax in CD1 mouse assessed as pibrentasvir1 level at 6 mg/kg, po measured up to 24 hrs; assay type: ADME, organism-based; set-up: route oral, dose 6 mg/kg, time <=24; settings: in vivo
Summary of the method: (§2)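 CD-1 mice with free access to food and water received an oral gavage of prodrug or PIB at 10 mL/kg in 0.2% HPMC. The dose was adjusted for prodrug MW to equal 6 mg/kg PIB. K2EDTA blood was drawn at 0.25, 0.5, 1, 3, 6, 9, 12 and 24 h. Plasma was spun at 3200 x g for 5 min at ~4°C and stored below -15°C. PIB and prodrug were measured; AUC in ng·h/mL, Cmax in ng/mL.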

[3] = AUC in beagle dog assessed as pibrentasvir1 level at 40 mg, po measured up to 24 hrs; assay type: ADME, organism-based, Canis lupus familiaris; set-up: route oral, dose 40 mg, time <=24; settings: in vivo
Summary of the method: (§3)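 The dose equalled 40 mg PIB after adjustment for prodrug MW. Food was returned at 12 h. K2EDTA plasma was sampled at 0.25–24 h. Cmax is in ng/mL and AUC in ng·h/mL.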

[4] = Cmax in beagle dog assessed as pibrentasvir1 level at 40 mg, po measured up to 24 hrs; assay type: ADME, organism-based, Canis lupus familiaris; set-up: route oral, dose 40 mg, time <=24; settings: in vivo; summary of the method: as §3
[5] = Equilibrium solubility of compound at pH 1 incubated for 24 to 48 hrs by HPLC analysis; assay type: physicochemical; settings: buffer, time 24-48 hrs
Summary of the method: (§4)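 For equilibrium solubility, excess solid was added to 3–4 mL of medium, in triplicate. Suspension pH was read after equilibration. Solids were removed by centrifugation at 4000 rpm at 25 °C, and the supernatant was passed through a 0.45 µm filter, discarding the first 2 mL. The filtrate was quantified by HPLC against standard curves.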

[6] = AUC in CD1 mouse assessed as pibrentasvir1 level at 6 mg/kg, po measured up to 24 hrs; assay type: ADME, organism-based; set-up: route oral, dose 6 mg/kg, time <=24; settings: in vivo; summary of the method: as §2
[7] = Equilibrium solubility of compound at pH 7.4 incubated for 24 to 48 hrs by HPLC analysis; assay type: physicochemical; settings: buffer, time 24-48 hrs; summary of the method: as §4
[8] = AUC in cynomolgus monkey at 2 mg/kg, po measured up to 12 hrs; assay type: ADME, organism-based, Macaca fascicularis; set-up: route oral, dose 2 mg/kg, time <=12; settings: in vivo
Summary of the method: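 Female cynomolgus monkeys were fasted overnight and dosed by gastric intubation with a suspension in 0.5% HPMC at 0.5 mL/kg. The dose was MW-adjusted to 2 mg/kg PIB equivalent, and food was returned at 4 h. Plasma was collected at intervals up to 12 h and assayed for PIB and prodrug to give AUC in ng·h/mL.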

[9] = Solubility in FeSSIF at pH 5; assay type: physicochemical; summary of the method: as §4
[10] = Stability of compound at pH 7.4 assessed as prodrug remaining level at 125 ug/ml incubated for 24 hrs by HPLC analysis; assay type: physicochemical; settings: buffer, pH 7.4, 24 h, at 125 µg/mL; summary of the method: as §1
[11] = Half life of compound at pH 7.4 at 125 ug/ml at 37 degC by HPLC analysis; assay type: physicochemical; settings: dose 125 µg/ml
[12] = AUC in CD1 mouse assessed as pibrentasvir1 level at 3 mg/kg, po measured up to 24 hrs; assay type: ADME, organism-based; set-up: route oral, dose 3 mg/kg, time <=24; settings: in vivo
Summary of the method: (§5)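 CD-1 mice, fed ad libitum, were dosed orally at a prodrug-MW-adjusted dose equal to 3 mg/kg PIB, as a solution or suspension. Serial K2EDTA blood samples were taken from 0.25 to 24 h. Plasma was separated by centrifugation and kept frozen. PIB and prodrug levels were reported as Cmax (ng/mL) and AUC (ng·h/mL).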

[13] = Cmax in CD1 mouse assessed as pibrentasvir1 level at 3 mg/kg, po measured up to 24 hrs; assay type: ADME, organism-based; set-up: route oral, dose 3 mg/kg, time <=24; settings: in vivo; summary of the method: as §5
[14] = AUC in beagle dog at 40 mg, po measured up to 24 hrs; assay type: ADME, organism-based, Canis lupus familiaris; set-up: route oral, dose 40 mg, time <=24; settings: in vivo; summary of the method: as §3
[15] = AUC in CD1 mouse at 3 mg/kg, po measured up to 24 hrs; assay type: ADME, organism-based; set-up: route oral, dose 3 mg/kg, time <=24; settings: in vivo; summary of the method: as §5
[16] = Cmax in beagle dog at 40 mg, po measured up to 24 hrs; assay type: ADME, organism-based, Canis lupus familiaris; set-up: route oral, dose 40 mg, time <=24; settings: in vivo; summary of the method: as §3
[17] = Cmax in CD1 mouse at 3 mg/kg, po measured up to 24 hrs; assay type: ADME, organism-based; set-up: route oral, dose 3 mg/kg, time <=24; settings: in vivo; summary of the method: as §5

| SMILES | Stabilty [1] [%] | Cmax [2] [ng/mL] | AUC [3] [ng·h/mL] | Cmax [4] [ng/mL] | solubility thermodynamic [5] [µg/mL] | AUC [6] [ng·h/mL] | solubility thermodynamic [7] [µg/mL] | AUC at 12 h [8] [ng·h/mL] | solubility [9] [µg/mL] | Stabilty [10] [%] | half-life at 125 ug/ml [11] [h] | AUC [12] [ng·h/mL] | Cmax [13] [ng/mL] | AUC at 24 h [14] [ng·h/mL] | AUC at 24 h [15] [ng·h/mL] | Cmax [16] [ng/mL] | Cmax [17] [ng/mL] |
| --- | --- | --- | --- | --- | --- | --- | --- | --- | --- | --- | --- | --- | --- | --- | --- | --- | --- |
| COC(=O)N[C@H](C(=O)N1CCC[C@H]1c1nc2cc(F)c([C@H]3CC[C@H](c4cc5c(cc4F)nc([C@@H]4CCCN4C(=O)[C@@H](NC(=O)OC)[C@@H](C)OC)n5COP(=O)(O)O)N3c3cc(F)c(N4CCC(c5ccc(F)cc5)CC4)c(F)c3)cc2[nH]1)[C@@H](C)OC | 100 | – | 1470 | 152 | > 4000 | – | > 4000 | – | – | 100 | – | 278 | 17 | 93 | 12.6 | 20 | 2.2 |
| COC(=O)N[C@H](C(=O)N1CCC[C@H]1c1nc2cc(F)c([C@H]3CC[C@H](c4cc5nc([C@@H]6CCCN6C(=O)[C@@H](NC(=O)OC)[C@@H](C)OC)n(COP(=O)(O)O)c5cc4F)N3c3cc(F)c(N4CCC(c5ccc(F)cc5)CC4)c(F)c3)cc2[nH]1)[C@@H](C)OC | 100 | – | 429 | 55 | 37.3 (≈ 30.5 µM) | – | 6.4 (≈ 5.23 µM) | 160 | – | 100 | > 72 | 2660 | 141 | – | – | – | – |
| COC(=O)N[C@H](C(=O)N1CCC[C@H]1c1nc2cc(F)c([C@H]3CC[C@H](c4cc5nc([C@@H]6CCCN6C(=O)[C@@H](NC(=O)OC)[C@@H](C)OC)n(COC(=O)[C@@H](NC(=O)COP(=O)(O)O)C(C)C)c5cc4F)N3c3cc(F)c(N4CCC(c5ccc(F)cc5)CC4)c(F)c3)cc2[nH]1)[C@@H](C)OC | 97 | – | 1210 | 112 | 186 (≈ 135 µM) | – | 0.7 (≈ 0.507 µM) | – | – | 31 | < 24 | 3710 | 216 | – | – | – | – |

Further lines, results first:

| Stabilty [1] [%] | Cmax [2] [ng/mL] | AUC [3] [ng·h/mL] | Cmax [4] [ng/mL] | solubility thermodynamic [5] [µg/mL] | AUC [6] [ng·h/mL] | solubility thermodynamic [7] [µg/mL] | AUC at 12 h [8] [ng·h/mL] | solubility [9] [µg/mL] | Stabilty [10] [%] | half-life at 125 ug/ml [11] [h] | AUC [12] [ng·h/mL] | Cmax [13] [ng/mL] | AUC at 24 h [14] [ng·h/mL] | AUC at 24 h [15] [ng·h/mL] | Cmax [16] [ng/mL] | Cmax [17] [ng/mL] | SMILES |
| --- | --- | --- | --- | --- | --- | --- | --- | --- | --- | --- | --- | --- | --- | --- | --- | --- | --- |
| 87 | 1210 | 3210 | 249 | 572 (≈ 401 µM) | 20600 | 0.5 (≈ 0.35 µM) | 240 | 794 (≈ 556 µM) | 100 | > 72 | – | – | – | – | – | – | COC(=O)N[C@H](C(=O)N1CCC[C@H]1c1nc2cc(F)c([C@H]3CC[C@H](c4cc5nc([C@@H]6CCCN6C(=O)[C@@H](NC(=O)OC)[C@@H](C)OC)n(COC(=O)CC(C)(C)c6c(C)cc(C)cc6OP(=O)(O)O)c5cc4F)N3c3cc(F)c(N4CCC(c5ccc(F)cc5)CC4)c(F)c3)cc2[nH]1)[C@@H](C)OC |
| 78 | – | 3940 | 379 | > 1000 | – | < 0.1 | – | > 1000 | 5 | – | 2340 | 129 | 568 | – | – | – | COC(=O)N[C@H](C(=O)N1CCC[C@H]1c1nc2cc(F)c([C@H]3CC[C@H](c4cc5nc([C@@H]6CCCN6C(=O)[C@@H](NC(=O)OC)[C@@H](C)OC)n(COC(=O)[C@@H](N)C(C)C)c5cc4F)N3c3cc(F)c(N4CCC(c5ccc(F)cc5)CC4)c(F)c3)cc2[nH]1)[C@@H](C)OC |

— ChEMBL document CHEMBL4725393, “Prodrug Strategies to Improve the Solubility of the HCV NS5A Inhibitor Pibrentasvir (ABT-530)” (J Med Chem, 2020)
